Experiment [1] addresses T1, Malate dehydrogenase, cytoplasmic (Sus scrofa, UniProt P11708).
T1 sequence (P11708 whole entry): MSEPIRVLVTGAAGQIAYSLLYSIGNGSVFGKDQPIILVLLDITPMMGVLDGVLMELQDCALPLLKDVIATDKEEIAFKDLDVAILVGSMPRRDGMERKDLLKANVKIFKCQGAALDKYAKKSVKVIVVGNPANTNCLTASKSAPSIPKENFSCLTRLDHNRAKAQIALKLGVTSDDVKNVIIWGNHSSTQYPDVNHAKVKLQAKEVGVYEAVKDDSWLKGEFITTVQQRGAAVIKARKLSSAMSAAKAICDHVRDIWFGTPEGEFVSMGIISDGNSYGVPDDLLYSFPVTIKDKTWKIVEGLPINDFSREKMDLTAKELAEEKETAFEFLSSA
Nature of the experiment: Ability to inhibit cytoplasmic malate dehydrogenase. The method, boiled down:
(§1)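 Pig heart enzyme (cytoplasmic or mitochondrial form), diluted in 0.05 M Tris pH 7.4 with 1% BSA to give 0.022–0.027 OD/min at 340 nm. Cuvette holds 0.05 M Tris pH 8.4, L-malate, NAD+ and Me2SO ± inhibitor. Equilibrated at 25 °C, then started with enzyme. Five inhibitor concentrations in triplicate; I50 from least-squares dose-response line.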

Experiment [2] deals with T2, Malate dehydrogenase, mitochondrial (Sus scrofa, UniProt P00346).
T2 sequence (P00346 whole entry): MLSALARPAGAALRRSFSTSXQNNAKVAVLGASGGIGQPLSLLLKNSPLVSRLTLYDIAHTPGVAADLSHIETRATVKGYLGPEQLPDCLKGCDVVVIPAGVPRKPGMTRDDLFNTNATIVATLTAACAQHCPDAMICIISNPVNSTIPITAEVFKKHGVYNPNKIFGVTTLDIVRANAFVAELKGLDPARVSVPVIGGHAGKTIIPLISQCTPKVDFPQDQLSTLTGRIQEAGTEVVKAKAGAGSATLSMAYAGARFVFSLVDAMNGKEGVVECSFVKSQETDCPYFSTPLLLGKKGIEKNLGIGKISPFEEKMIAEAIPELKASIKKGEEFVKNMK
Nature of the experiment: Ability to inhibit mitochondrial malate dehydrogenase. An outline of the steps:
as §1

Structures are written as SMILES.

Take `O=C(O)c1cnc2cc([N+](=O)[O-])ccc2c1O`: the values for the IC50 in experiment [1] and in experiment [2] were 1200 µM and 1910 µM, respectively.
`O=C(O)c1cnc2cc(OCCOc3ccc(Oc4ccccc4)cc3)ccc2c1O`: the half-maximal inhibitory concentration (IC50) came out at 81.3 µM in experiment [1] and 2.45 µM in experiment [2].
For `O=C(O)c1cnc2cc(OCCc3ccc4ccccc4c3)ccc2c1O` the same measures were 72.4 µM and 2.19 µM.
Compound `O=C(O)c1cnc2cc(OCc3ccc(F)cc3)ccc2c1O` registered an IC50 in experiment [2] of 39.8 µM. This lies in the double-digit micromolar range.
Take `O=C(O)c1cnc2cc(OCCc3ccc(Oc4ccccc4)cc3)ccc2c1O`: the IC50 in experiment [1] was determined as 61.7 µM; in experiment [2], 1.82 µM.
In turn, `O=C(O)c1cnc2cc(OCc3ccc(Br)cc3)ccc2c1O` registered an IC50 in experiment [2] of 6.76 µM.
For the compound `O=C(O)c1cnc2cc(O)ccc2c1O`, the half-inhibitory concentration (IC50) in experiment [1] is 955 µM; in experiment [2] it was 490 µM.
For `NC(=O)c1ccc2c(O)c(C(=O)O)cnc2c1` the same measures were 603 µM and 741 µM.
In experiment [2], `O=C(O)c1cnc2cc(OCCOc3ccc4ccccc4c3)ccc2c1O` returned a 50% inhibitory concentration (IC50) of 1.58 µM. This counts as single-digit micromolar.
On to `O=C(O)c1cnc2cc(OCc3ccc(Oc4ccccc4)cc3)ccc2c1O`, for which the concentration for half-maximal inhibition (IC50) was 30.9 µM in experiment [1] and 1.48 µM in experiment [2].
For `CS(=O)(=O)c1ccc2c(O)c(C(=O)O)cnc2c1`, the concentration for half-maximal inhibition (IC50) in experiment [1] was determined as 437 µM; in experiment [2] it was 661 µM.
In the same order, the values of `O=C(O)c1cnc2cc(S(=O)(=O)O)ccc2c1O` are 3090 µM and 2140 µM.
As for `CC(=O)c1ccc2c(O)c(C(=O)O)cnc2c1`, the concentration for half-maximal inhibition (IC50) in experiment [1] and in experiment [2] was 912 µM each time.
As for `O=C(O)c1cnc2cc(OCCc3ccc(Br)cc3)ccc2c1O`, the IC50 in experiment [1] is 91.2 µM; in experiment [2], 2.51 µM.
In experiment [2], `O=C(O)c1cnc2cc(OCCOc3ccc(Br)cc3)ccc2c1O` gave a half-maximal inhibitory concentration (IC50) of 5.13 µM.
For `NS(=O)(=O)c1ccc2c(O)c(C(=O)O)cnc2c1`, the results for the IC50 in experiment [1] and in experiment [2] were 692 µM and 955 µM, respectively.
For `O=C(O)c1cnc2cc(OCc3ccc(Cl)c(Cl)c3)ccc2c1O`, inhibition in experiment [2] was half-maximal at 4.79 µM (IC50).
On to `O=C(O)c1cnc2cc(Cl)ccc2c1O`, for which the IC50 came to 4680 µM in experiment [1] and 3630 µM in experiment [2].
Turning to `O=C(O)c1cnc2cc(OCCOc3ccccc3)ccc2c1O`, the midpoint of inhibition in experiment [2], the IC50, lay at 60.3 µM. This lies in the double-digit micromolar range.
Take `O=C(O)c1cnc2cc(OCCOc3ccc(F)cc3)ccc2c1O`: in experiment [2], the half-inhibitory concentration (IC50) is 18.2 µM.
`O=C(O)c1cnc2cc(F)ccc2c1O`: the 50% inhibitory concentration (IC50) was determined as 11000 µM in experiment [1] and 10500 µM in experiment [2].
Compound `O=C(O)c1cnc2cc(OCc3cccc4ccccc34)ccc2c1O` came in with a concentration for half-maximal inhibition (IC50) in experiment [2] of 13.2 µM.
`O=C(O)c1cnc2cc(OCCc3ccc(F)cc3)ccc2c1O`: the IC50 in experiment [2] came to 14.8 µM.
The compound `O=C(O)c1cnc2cc(OCc3c(Cl)c(Cl)c(Cl)c(Cl)c3Cl)ccc2c1O` had an IC50 in experiment [2] of 4.79 µM.
Still for that read-out and setting: in the case of `O=C(O)c1cnc2cc(OCc3ccccc3)ccc2c1O` it was 32.4 µM.
`O=C(O)c1cnc2cc(OCc3ccc4ccccc4c3)ccc2c1O` returned a 50% inhibitory concentration (IC50) in experiment [2] of 4.07 µM.
Take `CN(C)c1ccc2c(O)c(C(=O)O)cnc2c1`: the IC50 in experiment [1] turned out to be 372 µM; in experiment [2], 479 µM.
For `O=C(O)c1ccc2c(O)c(C(=O)O)cnc2c1` the same measures were 1290 µM and 1070 µM.
As to `O=C(O)c1cnc2cc(OCCc3ccccc3)ccc2c1O`, the IC50 worked out at 155 µM in experiment [1] and 38 µM in experiment [2].

Source of the values: BindingDB's records for doi:10.1021/jm00343a011 (1982).
